Hits are enriched below; roughly 2.9% of the tested compounds scored in any of these assays.
SENP6 inh: SENP6 protease inhibitors, primary screen, biochemical, luminescence, uHTS; Recombinant SENP6 catalytic domain, aminoluciferin luminescence; inhibition, % at 10 µM; 330,000 compounds, 1.8% hits;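 active = inhibition above about 50% at the single tested dose, limit read from the data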;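 also: plate controls were DMSO wells with enzyme for no effect and DMSO wells lacking enzyme for full effect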
SENP7 inh: SENP7 protease inhibitors, primary screen, biochemical, luminescence, uHTS; Sentrin-specific protease 7 (Homo sapiens), Q9BQF6; recombinant SENP7, Z-RLRGG-aminoluciferin luminescence, 40 min; inhibition, % at 5 µM; 330,000 compounds, 1.5% hits; AID 434973, 2010;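 active = inhibition above about 50% at the single test dose, limit read from the data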;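 also: plate controls were DMSO with enzyme for no effect and no enzyme buffer wells for full effect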
Target sequence (Q9BQF6 706-1050 limits assumed): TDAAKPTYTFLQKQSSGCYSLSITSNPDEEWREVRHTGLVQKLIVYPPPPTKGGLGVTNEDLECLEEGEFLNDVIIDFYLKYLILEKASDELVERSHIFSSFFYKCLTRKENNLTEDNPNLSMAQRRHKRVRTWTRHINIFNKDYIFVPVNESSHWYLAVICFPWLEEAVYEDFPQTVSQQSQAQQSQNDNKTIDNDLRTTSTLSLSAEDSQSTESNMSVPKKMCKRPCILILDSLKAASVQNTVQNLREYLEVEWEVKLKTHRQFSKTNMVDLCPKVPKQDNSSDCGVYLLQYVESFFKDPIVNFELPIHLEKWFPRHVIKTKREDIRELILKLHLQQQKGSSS
SENP8 block-1: SENP8 protease inhibitors, primary screen, biochemical, luminescence | Sentrin-specific protease 8 (Homo sapiens), Q96LD8 | purified SENP8, Z-RLRGG-aminoluciferin cleavage | inhibition, % at 10 µM | 330,000 compounds, 1.2% hits | AID 2540, 2010; in the data active = inhibition above about 50%
SENP8 block-2: human SENP8 protease inhibitors, primary screen, biochemical, fluorescence, Nedd8 protein substrate, uHTS | inhibition, % at 20 µM | 360,000 compounds, 0.64% hits | AID 602440, 2012 | Sentrin-specific protease 8 (Homo sapiens), Q96LD8 | recombinant SENP8; in the data active = inhibition mostly above about 40%, no sharp cut-off; inactive = mostly below about 27%
SENP1 inh: human SENP1 catalytic domain inhibitors, primary screen, biochemical, FRET, uHTS; recombinant SENP1 catalytic domain, CyPet-SUMO1-YPet FRET cleavage; inhibition, % at 10 µM; 360,000 compounds, 0.21% hits; AID 624204, 2012;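 active = inhibition at least 30% at 10 µM, raw YFP signal under a set limit, fluorescence ratio 0.5 to 1.5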;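 also: 0% = enzyme with DMSO and 100% = no enzyme wells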
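Test system: hSENP1 catalytic domain, recombinant; Amount: 20 pM final SENP1 enzyme; Medium: Tris pH 8 buffer plus EDTA, NaCl, BME, BSA, NP40, catalase; Schedule: 50 min enzyme reaction, room temperature, light-protected; Technique: FRET fluorescence in CFP and YFP emission channels; Controls: no-enzyme wells low, DMSO-plus-enzyme wells high control.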
HSP90 inh: HSP90 inhibitors, primary screen, cell lysate, luminescence. Heat shock protein HSP 90 (rabbit reticulocyte lysate; luciferase refolding). Rabbit reticulocyte lysate, luciferase refolding luminescence, 3 h. inhibition, % at 5.6 µM. 290,000 compounds, 0.91% hits. AID 1789, 2009;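 active = inhibition above the screen-wide mean plus 3 SD, computed separately per campaign, cut at about 16% in these data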;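 also: 0% = DMSO wells and 100% = 60 µM geldanamycin wells; inhibitors lower the luminescence because luciferase stays unfolded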
HSP90 confirm: HSP90 inhibitors, confirmation, cell lysate, luminescence; shares compounds with HSP90 inh; rabbit reticulocyte lysate, luciferase refolding luminescence, 3 h; AID 1846, 2009; 2,300 compounds, 64% hits; inhibition, % at 5.9 µM; in the data active = inhibition above about 18%;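 also: 0% = vehicle wells and 100% = reference inhibitor wells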
FLuc counter: firefly luciferase inhibitors, HSP90 counter-screen, confirmation, artefact control for HSP90 inhibitor project, biochemical, luminescence, triplicate; inhibition, % at 5.9 µM; purified native firefly luciferase; shares compounds with HSP90 inh; 2,300 compounds, 48% hits;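 active = inhibition above the mean inhibition of all tested sample wells plus 3 SD, cut at about 10% in these data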;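 also: 0% = DMSO with luciferase and 100% = wells lacking luciferase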
SENP8 conf: SENP8 protease inhibitors, retest, confirmation, biochemical, luminescence, single concentration; Recombinant SENP8, Z-RLRGG-aminoluciferin luminescence, 60 min; shares compounds with SENP7 inh; inhibition, % at 12.5 µM; 6,200 compounds, 40% hits;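 active = mean inhibition across replicates above about 50%, limit read from the data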
SENP6 confirm: SENP6 protease inhibitors, confirmation, biochemical, luminescence, single concentration | shares compounds with SENP7 inh | recombinant SENP6, Z-RLRGG-aminoluciferin luminescence | inhibition, % at 12.5 µM | 6,200 compounds, 58% hits | AID 488915, 2010
SENP7 conf: SENP7 protease inhibitors, retest, confirmation, biochemical, luminescence, single concentration; shares compounds with SENP7 inh; recombinant SENP7, Z-RLRGG-aminoluciferin luminescence, 40 min; inhibition, % at 12.5 µM; 6,200 compounds, 69% hits
Casp3 SENP sel: caspase-3 protease inhibitors, confirmation, selectivity assay for SENP inhibitor project, biochemical, single concentration; inhibition, % at 12.5 µM; AID 488918, 2010; 6,200 compounds, 60% hits; purified caspase-3, Z-DEVD-aminoluciferin luminescence, 60 min; shares compounds with SENP7 inh;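 active = mean inhibition above about 50%, limit read from the data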;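 also: plate controls were enzyme with DMSO for no effect and wells without caspase-3 for full effect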
Target sequence (P42574 28-227 limits assumed): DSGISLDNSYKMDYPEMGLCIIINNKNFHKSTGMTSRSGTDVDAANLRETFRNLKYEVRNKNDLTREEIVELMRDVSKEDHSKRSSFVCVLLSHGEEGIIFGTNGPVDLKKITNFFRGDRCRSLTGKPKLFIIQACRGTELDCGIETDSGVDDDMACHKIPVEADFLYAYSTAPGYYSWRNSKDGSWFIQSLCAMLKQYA
SENP luc ctr: luminescence interference (SENP counter-screen) | shares compounds with SENP7 inh | Pre-incubated SENP8/Z-RLRGG-aminoluciferin, luciferase luminescence interference | inhibition, % at 12.5 µM | 6,200 compounds, 39% hits | AID 488919;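 active = mean inhibition above about 50% when retested at one dose, limit read from the data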;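 also: plate controls were DMSO wells with completed reaction for no effect and substrate without enzyme for full effect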
Starred values were filed as active, the others as inactive; / = no result given.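 The calls were made as follows, unless noted: active = mean inhibition above about 50% in the one-dose retest (limit read from the data); inactive = the rest.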

SMILES | SENP6 inh | SENP7 inh | SENP8 block-1 | SENP8 block-2 | SENP1 inh | HSP90 inh | HSP90 confirm | FLuc counter | SENP8 conf | SENP6 confirm | SENP7 conf | Casp3 SENP sel | SENP luc ctr
CN(CC(=O)N1CCN(Cc2ccccc2)CC1)C(=O)Cc1cccc2ccccc12 | 4.1 | -8.0 | -9.4 | 7.5 | -1.4 | / | / | / | / | / | / | / | /
CC(C)c1cc(C(N)=O)c(NC(=O)c2cccc(COc3ccc(Cl)cc3)c2)s1 | 84.3* | 15.3 | 39.4 | -224.1 | -4.8 | 49.0* | 71.3* | 68.6* | 97.5* | 95.0* | 99.2* | 48.2 | 91.1*
O=C(O)Cn1c2ccccc2c2n[nH]c(=S)nc21 | 18.7 | -3.3 | 4.2 | 18.8 | -0.9 | -3.2 | / | / | / | / | / | / | /
Cc1ccccc1-n1nnnc1SCC(=O)NCC1(N2CCOCC2)CCCCC1 | -19.1 | 6.0 | 2.8 | 6.4 | 1.8 | / | / | / | / | / | / | / | /
O=C(NCCc1ccccc1F)c1ccc2c(c1)OCCO2 | 92.1* | 89.3* | 80.3* | -3.3 | -0.2 | 95.2* | 98.4* | 91.8* | 89.3* | 89.0* | 98.0* | 94.1* | 88.7*
c1c2c(cc3sc(N4CCCCC4)nc13)OCO2 | 100.8* | 99.3* | 96.2* | -8.6 | -91.0 | 24.6* | 59.0* | 52.5* | 96.8* | 98.7* | 102.6* | 97.9* | 94.9*
COc1ccc(-c2cn3cc(C)ccc3n2)cc1F | 76.5* | 78.3* | 69.3* | -408.1 | 1.2 | 47.6* | 62.9* | 58.5* | 10.6 | 73.5* | 89.9* | 79.6* | 32.3
Cc1nc(NC(=O)c2cccc(Cl)c2)sc1C(=O)N1CCCCC1 | 71.5* | 68.0* | 56.6* | -39.8 | -4.7 | 34.2* | 48.2* | -15.6 | 1.7 | 30.2 | 6.2 | 2.8 | 10.1
O=c1c2ccccc2sn1-c1ccc(Cl)cc1 | / | / | / | 8.9 | 0.0 | / | / | / | / | / | / | / | /
Cc1ccc(NC(=S)c2nc3ccccc3s2)cc1 | 60.6* | 80.4* | 43.2 | -83.3 | -0.7 | 23.1* | 42.1* | 26.2* | 10.8 | 41.6 | 29.3 | 27.7 | 9.1
Cc1cccc(-c2noc(C3CCCCC3)n2)c1 | 62.9* | 49.8 | 20.8 | 14.9 | 1.5 | 64.5* | 5.8 | -12.4 | 10.9 | 25.8 | 74.8* | 22.5 | 10.3
Cc1cccc2cc(-c3nc4ccc(C(=O)O)cc4[nH]3)c(=O)oc12 | 88.2* | 85.7* | 85.8* | -282.4 | -25.3 | 20.6* | 9.0 | 20.8* | 93.5* | 94.2* | 100.2* | 98.4* | 56.4*
Cc1cc(C)nc(N/N=C/C2=C(N3CCOCC3)C(=C\c3ccc(Cl)cc3)/CC2)n1 | 10.6 | 5.2 | 2.6 | -311.1 | -0.9 | 1.8 | / | / | / | / | / | / | /

Compound activity (PubChem)
